In ChEMBL document CHEMBL5137109, “Tunable Cysteine-Targeting Electrophilic Heteroaromatic Warheads Induce Ferroptosis” (J Med Chem, 2022):
Active and inactive are the calls of the source. No cut-off for these calls is given here.

What was measured:
NCI-H522 [1] = test: Cytotoxicity against human NCI-H522 cells assessed as reduction in cell viability incubated for 3 days by methylene blue staining based analysis; assay type: functional; conditions: NCI-H522, 72 h
HCT-116 = test: Cytotoxicity against human HCT-116 cells assessed as reduction in cell viability incubated for 3 days by methylene blue staining based analysis; assay type: functional; conditions: HCT-116, 72 h
NCI-H522 [2] = test: Cytotoxicity against human NCI-H522 cells assessed as reduction in cell survival at 4.5 uM incubated for 3 days in presence of ferroptosis inhibitor, liproxstatin-1 by methylene blue staining based analysis; assay type: functional; conditions: time 3.0 day
Method in brief: (§1)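 NCI-H522 cells seeded at 25×10³/well (n=3), adhered overnight, then exposed to compound with or without liproxstatin-1 (0.25 μM). After 3 days, methylene blue staining with HCl elution and A668. Results given as % relative to DMSO control, mean ± SD, n=3, one-way ANOVA. Fold change is IC50 (with liproxstatin-1)/IC50 (alone).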

[3] = Selectivity ratio of IC50 for human HCT-116 cells to IC50 for human NCI-H522 cells by methylene blue staining based analysis; assay type: functional
[4] = molecular target: T1, Phospholipid hydroperoxide glutathione peroxidase GPX4 (Homo sapiens) (UniProt P36969); test: Binding affinity to GPX4 in human NCI-H522 cells at 10 uM incubated for 1 hr by Biotin-TAMRA pull down based mass spectrometry; assay type: cell-based
T1 sequence (whole entry): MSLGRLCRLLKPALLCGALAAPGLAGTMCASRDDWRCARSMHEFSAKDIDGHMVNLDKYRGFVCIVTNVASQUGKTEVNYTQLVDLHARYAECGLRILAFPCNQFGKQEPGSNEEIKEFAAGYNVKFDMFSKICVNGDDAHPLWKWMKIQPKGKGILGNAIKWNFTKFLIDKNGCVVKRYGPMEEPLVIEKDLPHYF
Method in brief: (§2)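 Cells ~70% density, five 10 cm dishes per treatment, exposed to alkyne probe or control for 1 h at 37 °C, then lysed (NP-40/Tris). Lysate precleared on streptavidin beads 2 h at 4 °C, then CuAAC with biotin-TAMRA azide, THPTA, CuSO4 and ascorbate for 30 min at RT. Proteins MeOH/CHCl3 precipitated, enriched overnight on streptavidin, checked by in-gel fluorescence. Reduced/alkylated, trypsin-digested, nano LC-MS/MS. Filtered at 1% FDR, ≥2 unique peptides.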

[5] = molecular target: T2, Thioredoxin reductase 1, cytoplasmic (Homo sapiens) (UniProt Q16881); test: Binding affinity to TXRD1 in human NCI-H522 cells at 10 uM incubated for 1 hr by Biotin-TAMRA pull down based mass spectrometry; assay type: cell-based; method in brief: as §2
T2 sequence (whole entry): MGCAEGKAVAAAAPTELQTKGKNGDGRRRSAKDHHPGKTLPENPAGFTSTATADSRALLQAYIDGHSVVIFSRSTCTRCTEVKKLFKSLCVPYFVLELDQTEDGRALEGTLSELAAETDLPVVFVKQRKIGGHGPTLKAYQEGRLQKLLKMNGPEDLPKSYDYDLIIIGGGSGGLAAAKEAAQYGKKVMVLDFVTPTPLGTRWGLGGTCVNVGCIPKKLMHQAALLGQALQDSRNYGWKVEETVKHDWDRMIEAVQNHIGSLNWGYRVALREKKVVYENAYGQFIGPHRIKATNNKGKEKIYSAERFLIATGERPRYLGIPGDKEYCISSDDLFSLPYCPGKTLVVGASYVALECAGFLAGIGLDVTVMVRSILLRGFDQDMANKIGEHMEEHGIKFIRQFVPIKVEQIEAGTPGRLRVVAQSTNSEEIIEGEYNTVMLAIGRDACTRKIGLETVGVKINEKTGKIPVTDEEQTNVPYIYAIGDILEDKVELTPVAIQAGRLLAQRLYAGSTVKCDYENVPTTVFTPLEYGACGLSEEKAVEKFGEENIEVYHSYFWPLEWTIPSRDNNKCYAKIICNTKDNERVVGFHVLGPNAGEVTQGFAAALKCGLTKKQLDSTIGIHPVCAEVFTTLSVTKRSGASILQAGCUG

[6] = molecular target: T1, Phospholipid hydroperoxide glutathione peroxidase GPX4 (Homo sapiens); test: Binding affinity to GPX4 in human NCI-H522 cells at 10 uM incubated for 1 hr by Biotin-TAMRA pull down based western blot analysis; assay type: cell-based
Method in brief: (§3)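 Probe or control given to cells for 1 h at 37 °C, two 10 cm dishes per treatment. Lysates precleared with streptavidin, then clicked to biotin-TAMRA azide (20 min RT plus 10 min 37 °C). Proteins precipitated, captured overnight on streptavidin beads and washed with RIPA/PBS. Bead eluates separated on 12.5% SDS-PAGE and immunoblotted, with milk blocking, primary antibody overnight at 4 °C, HRP secondary and ECL.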

[7] = molecular target: T3, Glutathione S-transferase omega-1 (Homo sapiens) (UniProt P78417); test: Binding affinity to GSTO1 in human NCI-H522 cells at 10 uM incubated for 1 hr by Biotin-TAMRA pull down based mass spectrometry; assay type: cell-based; method in brief: as §2
T3 sequence (whole entry): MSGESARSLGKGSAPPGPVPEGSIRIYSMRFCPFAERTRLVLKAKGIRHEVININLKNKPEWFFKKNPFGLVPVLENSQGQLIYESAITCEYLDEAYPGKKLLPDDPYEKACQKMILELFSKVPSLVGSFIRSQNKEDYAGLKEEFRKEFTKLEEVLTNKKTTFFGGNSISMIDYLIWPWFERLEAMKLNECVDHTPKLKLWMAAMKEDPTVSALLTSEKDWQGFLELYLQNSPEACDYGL

[8] = molecular target: T3, Glutathione S-transferase omega-1 (Homo sapiens); test: Binding affinity to GSTO1 in human NCI-H522 cells at 10 uM incubated for 1 hr by Biotin-TAMRA pull down based western blot analysis; assay type: cell-based; method in brief: as §3
NCI-H522 [9] = test: Induction of lipid peroxidation in human NCI-H522 cells assessed as increase in C11-BODIPY oxidation at 10 uM incubated for 6 hrs by flow cytometry; assay type: functional, cell-based
Method in brief: (§4)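 NCI-H522 cells (~70% density) plated in dishes overnight, then treated with compound or DMSO plus C11-BODIPY 581/591 (1 μM) added at treatment. After 3 h or 6 h, cells washed, trypsinized, resuspended in PBS with 2% FBS and analysed by flow cytometry (preferably 20×10³ cells). Oxidation compared with DMSO treatment.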

MDA-MB-468 = test: Cytotoxicity against human MDA-MB-468 cells assessed as reduction in cell viability incubated for 3 days by methylene blue staining based analysis; assay type: functional; conditions: MDA-MB-468, 72 h
HeLa = test: Cytotoxicity against human HeLa cells assessed as reduction in cell viability incubated for 3 days by methylene blue staining based analysis; assay type: functional; conditions: 72 h
[10] = Ratio of IC50 for cytotoxicity against human NCI-H522 cells in presence of ferroptosis inhibitor, liproxstatin-1 to IC50 for cytotoxicity against human NCI-H522 cells; assay type: functional
Method in brief: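 NCI-H522 cells, 25*10³/well (n=3), plated overnight, treated with compound with or without Liproxstatin-1 (0.25 μM). After 3 days, methylene blue in 50% ethanol fix/stain 30 min RT, dye dissolved in 0.1N HCl, A668. Fold change = IC₅₀ with Liproxstatin-1 / IC₅₀ without.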

NCI-H522 [11] = test: Induction of lipid peroxidation in human NCI-H522 cells assessed as increase in C11-BODIPY oxidation at 0.5 uM incubated for 3 hrs by flow cytometry; assay type: functional, cell-based; method in brief: as §4
[12] = molecular target: T1, Phospholipid hydroperoxide glutathione peroxidase GPX4 (Homo sapiens); test: Binding affinity to GPX4 in human NCI-H522 cells assessed as increase in aggregation temperature at 0.5 uM incubated for 1 hr by CETSA analysis; assay type: cell-based
Method in brief: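 Cells ~80% confluent treated 1 h (vehicle DMSO 0.1% v/v), trypsinized, washed, resuspended in PBS and aliquots heated at temperatures between 43–67 °C for 3 min. Cells then pelleted and lysed in NP-40/Tris buffer. Soluble fraction analysed by SDS-PAGE and western blot, and aggregation temperature compared with DMSO. Mean ± SD, n = 3, t-test.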

U2OS = test: Cytotoxicity against human U2OS cells assessed as reduction in cell viability incubated for 3 days by methylene blue staining based analysis; assay type: functional; conditions: 72 h
NCI-H522 [13] = test: Cytotoxicity against human NCI-H522 cells assessed as reduction in cell viability incubated for 3 days in presence of ferroptosis inhibitor, liproxstatin-1 by methylene blue staining based analysis; assay type: functional; conditions: NCI-H522, 72 h; method in brief: as §1
[14] = Cytotoxicity against mouse MEF cells assessed as reduction in cell viability incubated for 3 days by methylene blue staining based analysis; assay type: toxicity
HT-1080 = test: Cytotoxicity against human HT-1080 cells assessed as reduction in cell viability incubated for 3 days by methylene blue staining based analysis; assay type: functional; conditions: HT-1080, 72 h
MDA-MB-231 = test: Cytotoxicity against human MDA-MB-231 cells assessed as reduction in cell viability incubated for 3 days by methylene blue staining based analysis; assay type: functional; conditions: MDA-MB-231, 72 h
[15] = Cytotoxicity against human WI-38 cells assessed as reduction in cell viability incubated for 3 days by methylene blue staining based analysis; assay type: toxicity
NCI-H522 [16] = test: Induction of lipid peroxidation in human NCI-H522 cells assessed as increase in C11-BODIPY oxidation at 30 uM incubated for 6 hrs by flow cytometry; assay type: functional, cell-based; method in brief: as §4
[17] = molecular target: T2, Thioredoxin reductase 1, cytoplasmic (Homo sapiens); test: Binding affinity to TXRD1 in human NCI-H522 cells at 10 uM incubated for 1 hr by Biotin-TAMRA pull down based western blot analysis; assay type: cell-based; method in brief: as §3
NCI-H522 [18] = test: Cytotoxicity against human NCI-H522 cells assessed as time required to cause 50% irreversible cell death treated with compound followed by washing for every 30 mins for 6 hrs by methylene blue staining based analysis; assay type: functional
Method in brief: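 NCI-H522 cells, 5*10³/well (n=3), plated overnight, then treated with compound or DMSO. Wells washed immediately after treatment and then at 30-min intervals up to 6 h; last wells not washed. Methylene blue in 50% ethanol fix/stain 30 min RT, dye dissolved in 0.1N HCl, A668. Each point taken as % survival of matching DMSO-treated cells.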

NCI-H522 [19] = test: Induction of lipid peroxidation in human NCI-H522 cells assessed as increase in C11-BODIPY oxidation at 5 uM incubated for 6 hrs by flow cytometry relative to control; assay type: functional
Method in brief: (§5)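 NCI-H522 cells at ~70% density, plated overnight, treated with compound or DMSO together with C11-BODIPY 581/591 (1 μM) for 3 h or 6 h. Cells then PBS-washed, trypsinised, resuspended in PBS with 2% FBS and read by flow cytometry, preferably 20*10³ cells. Oxidation compared with DMSO treatment.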

NCI-H522 [20] = test: Induction of lipid peroxidation in human NCI-H522 cells assessed as increase in C11-BODIPY oxidation at 10 uM incubated for 3 hrs by flow cytometry; assay type: functional, cell-based; method in brief: as §5

## C=Cc1nc2ccccc2n1C
NCI-H522 [1]
  IC50: 2340 nM
HCT-116
  IC50: 9500 nM
NCI-H522 [2]
  Activity: Active
[3]
  Ratio IC50: 4.05

## C#CCNC(=O)c1csc(C#C)n1
NCI-H522 [1]
  IC50: 2100 nM
[4]
  Activity: Active
HCT-116
  IC50: 19200 nM
[5]
  Activity: Active
[6]
  Activity: Active
[7]
  Activity: Active
[8]
  Activity: Active
NCI-H522 [9]
  Activity: Active

## C#Cc1nc(C(=O)N2CCN(C(c3ccc(Cl)cc3)c3ccc(Cl)cc3)CC2)cs1
NCI-H522 [1]
  IC50: 17 nM
MDA-MB-468
  IC50: 84 nM
HeLa
  IC50: 242 nM
[10]
  Ratio IC50: 464.353
NCI-H522 [11]
  Activity: Active
[12]
  deltaT: 7 °C
U2OS
  IC50: 367 nM
HCT-116
  IC50: > 1000 nM
NCI-H522 [13]
  IC50: 7890 nM
[14]
  IC50 at 3 days: 10 nM
HT-1080
  IC50: 19 nM
MDA-MB-231
  IC50: 21 nM
[15]
  IC50 at 3 days: 22 nM

## C#Cc1nc(-c2ccccc2)cs1
NCI-H522 [1]
  IC50: 5650 nM
HCT-116
  IC50: > 40000 nM
NCI-H522 [16]
  Activity: Active
[3]
  Ratio IC50: >7.07

## C#CCNC(=O)c1csc(C#Cc2ccccc2)n1
NCI-H522 [1]
  IC50: > 40000 nM
HCT-116
  IC50: > 40000 nM
[17]
  Activity: Active

## C#Cc1nc2ccccc2s1
NCI-H522 [18]
  IT50: 1.7 h
NCI-H522 [1]
  IC50: 860 nM
HCT-116
  IC50: 19600 nM
[3]
  Ratio IC50: 22.8
NCI-H522 [19]
  fold change (FC): >5

## C#Cc1nc2ccccc2[se]1
NCI-H522 [20]
  Activity: Active
NCI-H522 [1]
  IC50: 2170 nM
HCT-116
  IC50: 25000 nM
[3]
  Ratio IC50: 11.5
